This is a sample that favours compounds with a hit; in the whole collection about 4.9% have one here.
STAT3 activator: activators of IL-6 induced STAT3 signaling | U3A cells, IL-6 STAT3-luciferase reporter, luminescence; 100% = signal with IL-6 EC80 alone | activation (% of control), % at 5.6 µM | 0.91% of 190,000 active;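 active = activation above the screen-wide mean of compound activation plus 3 SD, cut at about 130% in these data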
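Material: human STAT1-deficient U3A cells with stable STAT3-luciferase reporter / Probe or stimulus: IL-6 stimulus at 33 ng/mL final / Schedule: 1 h compound pre-exposure, 6 h IL-6 stimulation, 37 °C / Technique: luminescence / Read-out basis: percent of IL-6-only median luminescence / Control set: IL-6-only high control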
STAT1 inh: STAT1 signaling inhibition; NIH 3T3 STAT1-luciferase reporter, IFN-gamma, luminescence; inhibition, % at 5.5 µM; 0.35% of 200,000 active;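 active = inhibition above a set limit, the mean inhibition across all tested compounds plus 3 SD, cut at about 34% in these data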
STAT1 act: increases IFN-gamma driven STAT1 reporter signal | NIH 3T3 STAT1-luciferase reporter, luminescence; 100% = IFN-gamma alone, no compound | activation (% of control), % at 5.5 µM | 2.6% of 200,000 active | AID 932;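 active = activation above the screen-wide mean activation plus 3 SD, cut at about 130% in these data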
APP 5'UTR act: activates APP 5'UTR luciferase reporter | SH-SY5Y APP 5'UTR luciferase reporter, luminescence; zero percent = DMSO vehicle wells | activation, % at 2 µM | 1% of 190,000 active;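 active = activation above a set limit, based on mean plus 3 SD of controls, cut at about 140% in these data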
STAT3 blocker: reduces IL-6 driven STAT3 reporter signal; U3A cells, IL-6 STAT3-luciferase reporter, luminescence; host cell line lacks STAT1; 0.89% of 190,000 active; inhibition, % at 5.5 µM; AID 862;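 active = inhibition above the mean inhibition across all screened compounds plus 3 SD, cut at about 44% in these data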
NF-kB expr up: compounds increasing NF-kB expression in human neuronal cells. NF-kB reporter expression; stronger effect = higher value. fold change at 12.5 µM. AID 1239. 1.6% of 190,000 active; in the data active = fold change above about 3.3
STAT1 activ conf: STAT1 activation, confirmation assay. AID 1262. NIH 3T3 STAT1-luciferase reporter, IFN-gamma potentiation, luminescence; 100% = IFN-gamma EC80 alone, no compound. shares compounds with STAT1 act. activation (% of control), % at 5.7 µM. 97% of 1,200 active;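 active = activation above a set limit carried over from the earlier primary STAT1 screen, cut at about 140% in these data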
NFkB act STAT1ct: NF-kappaB activation in STAT1 activator counter-screen. shares compounds with STAT1 act. HEK293T NF-kB luciferase reporter, TNF-alpha stimulated, luminescence; 100% = TNF-alpha with vehicle only. activation (% of control), % at 5.7 µM. 43% of 1,200 active;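 active = activation above the mean of solvent-only control wells plus 3 SD, set per campaign, cut at about 130% in these data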;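 note: TNF-alpha given at a submaximal dose yielding about 80% of full reporter signal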
STAT3 act 2: human STAT3 activation in STAT1 activator counter-screen. shares compounds with STAT1 act. U3A cells STAT3-luciferase reporter, IL-6, luminescence; cells lack STAT1; 100 = IL-6 alone, no compound effect. activation (% of control), % at 5.7 µM. 46% of 1,200 active. AID 1316;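 active = activation above the solvent-only control well mean plus 3 SD, set per plate batch, cut at about 110% in these data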;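 note: higher means more STAT3 reporter activation so hits are non-selective activators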
Each line names hits and unclear results; the compound was inactive in the other large screens (follow-up assays come after a bar, where shown).

Cc1csc2nc(CSc3ccc(Cl)cc3)cn12	STAT1 act 153.3, APP 5'UTR act 149.2, NF-kB expr up 5.99 | STAT1 activ conf 198.2 | NFkB act STAT1ct 135.3 | STAT3 act 2 inactive
CCN(CC)CC#CCC(OC)(c1ccccc1)c1ccccc1	none
CNC(=O)c1c(NC(=O)c2nc3ccccc3s2)sc2c1CCC2	STAT1 act 169 | STAT1 activ conf 189 | NFkB act STAT1ct 136 | STAT3 act 2 133
O=C(/C=C/c1ccc(F)cc1)N1CCCc2ccccc21	none
Cc1oc(-c2ccc(-c3ccccc3)cc2)nc1CN1CCN(CC(=O)N(C)C)CC1	STAT1 act 155 | STAT1 activ conf 191 | NFkB act STAT1ct inactive | STAT3 act 2 128
Cc1cc(C)cc(N=Cc2c(O)c3ccccc3oc2=O)c1	none
Cc1cc(-c2cccs2)n[nH]1	none
CCOP(=O)(O)c1cccc(OCCOCCOc2cccc(P(=O)(O)OCC)c2)c1	none
COc1ccc(OC)c(NC(=O)CSc2ccc3nnc(-c4cccnc4)n3n2)c1	none
O=C(CCl)N(c1ccc(Cl)cc1)c1c[nH]c2ccccc12	none
CCC(Sc1nccn1C)C(=O)Nc1ccc(Cl)cn1 (stereo not drawn)	none
O=C1C(=O)N(Cc2ccccc2)C(=O)N1CCN1C(=O)c2ccccc2C1=O	none
Cc1cc(C)c(C#N)c(SCC(=O)Nc2nnc(-c3ccccc3)s2)n1	none
CS(=O)(=O)N1CCN(c2ccc(NC(=O)c3ccc([N+](=O)[O-])o3)cc2)CC1	STAT1 act 160 | STAT1 activ conf inactive | NFkB act STAT1ct inactive | STAT3 act 2 inactive
Cc1nc2ccccn2c1C(=O)N=Nc1c(O)[nH]c2ccccc12	none
CC(=O)Nc1cccc(/C(C)=N/Nc2nc3ccccc3s2)c1	STAT1 act 198, APP 5'UTR act 160 | STAT1 activ conf 200 | NFkB act STAT1ct 139 | STAT3 act 2 122
CCCC(=O)N1CCN(c2ccc(NC(=O)c3cc4ccccc4o3)cc2)CC1	none
COc1ccc2nc(Nc3ccc4c(c3)OCO4)sc2c1	STAT1 act 152 | STAT1 activ conf 162 | NFkB act STAT1ct inactive | STAT3 act 2 inactive
C/C(=N\Nc1nc2ccccc2s1)c1cccs1	STAT1 act 164, APP 5'UTR act 177, NF-kB expr up 4.2 | STAT1 activ conf 249 | NFkB act STAT1ct inactive | STAT3 act 2 160
O=C(Nc1ccc(N2CCN(C(=O)c3ccccc3)CC2)cc1)c1ccc([N+](=O)[O-])o1	STAT1 act 172.8 | STAT1 activ conf inactive | NFkB act STAT1ct inactive | STAT3 act 2 inactive
O=C(O)/C=C\C(=O)N1CCc2ccccc21	none
Cc1cc(C)cc(NC(=O)c2ccc([N+](=O)[O-])o2)c1	STAT1 act 161.9, NF-kB expr up 6.07 | STAT1 activ conf inactive | NFkB act STAT1ct inactive | STAT3 act 2 inactive
Cc1ccc(NC(=O)c2ccccn2)c(Br)c1	STAT1 act 152.1, APP 5'UTR act 152.8, NF-kB expr up 6.92 | STAT1 activ conf 199.6 | NFkB act STAT1ct inactive | STAT3 act 2 inactive
COc1ccc(Cc2nnc(NC(=O)CSc3ccc(Cl)cc3)s2)cc1OC	none
COC(=O)c1c(-c2cccnc2)csc1NC(=O)c1cc(C)on1	STAT1 act 152.5 | STAT1 activ conf 202.1 | NFkB act STAT1ct 137.2 | STAT3 act 2 127.5
CC(C)CCN(C(=S)NC(=O)C1CCCCC1)c1c(N)n(Cc2ccccc2)c(=O)[nH]c1=O	none
Cc1ccc(S(=O)(=O)c2ccc(Oc3cccc(C)c3)cc2)cc1	none
Nc1nc(-c2cccnc2)nc2sc3c(c12)CCCC3	STAT1 act 159, NF-kB expr up 5.6 | STAT1 activ conf 213 | NFkB act STAT1ct 146 | STAT3 act 2 116
Cc1cnc(NC(=O)Nc2ccc(Cl)cc2)s1	STAT1 act 296, NF-kB expr up 26 | STAT1 activ conf 282 | NFkB act STAT1ct 138 | STAT3 act 2 141
Cc1ccc(C(=O)COC(=O)c2cc(=O)[nH]c3ccccc23)cc1C	STAT1 act 163 | STAT1 activ conf 203 | NFkB act STAT1ct 136 | STAT3 act 2 121
O=c1[nH]c(-c2ccccn2)nc2sc(-c3ccccc3)cc12	STAT1 act 298 | STAT1 activ conf 473 | NFkB act STAT1ct 225 | STAT3 act 2 119
COc1ccccc1/C=C/C(=O)Nc1ccc2c(c1)OCCO2	STAT1 act 179, NF-kB expr up 8.4 | STAT1 activ conf 238 | NFkB act STAT1ct inactive | STAT3 act 2 inactive
CCc1ccc(-c2cc(N)n(-c3ccccc3)n2)cc1	STAT1 act 172, APP 5'UTR act 242, NF-kB expr up 11 | STAT1 activ conf 195 | NFkB act STAT1ct 146 | STAT3 act 2 inactive
CC(C)C(=O)N1CCN(c2ccc(NC(=O)c3ccc(Br)o3)cc2)CC1	none
FC(F)(F)c1nnc2ccc(NCc3ccccc3)nn12	none
O=C(CC1CCCCC1)Nc1ncn[nH]1	none
O=C(O)c1ccc2c(=O)n3c(nc2c1)/C(=C/c1cccc(Cl)c1Cl)CCCC3	none
Nc1cc2nn(-c3ccccc3)nc2cc1Cl	STAT1 act 166, APP 5'UTR act 199, NF-kB expr up 4.4 | STAT1 activ conf 238 | NFkB act STAT1ct inactive | STAT3 act 2 151
Cc1cccc(NC(=S)N=Nc2c(O)n(CN3CCOCC3)c3ccccc23)c1C	none
O=c1[nH]c(=O)c2nc3c4ccccc4c4ccccc4c3nc2[nH]1	STAT1 act 152 | STAT1 activ conf 140 | NFkB act STAT1ct inactive | STAT3 act 2 inactive
CN(c1ccc(O)cc1)c1nc(-c2ccccc2)cs1	STAT1 act 186.4, APP 5'UTR act 242.8, NF-kB expr up 6.87 | STAT1 activ conf 237.8 | NFkB act STAT1ct inactive | STAT3 act 2 120.1
COC(=O)C1CCN(CC(=O)NC(=O)NC2CCCCC2)CC1	none
COC(=O)c1[nH]c2ccccc2c1NC(=O)CN1CCCCCC1	none
COc1ccccc1-c1noc(-c2ccccc2)n1	STAT1 act 176, NF-kB expr up 5.6 | STAT1 activ conf 213 | NFkB act STAT1ct 142 | STAT3 act 2 116
Cc1sc(NC(=O)c2ccccc2)c(C#N)c1-c1ccccc1	STAT1 act 166, APP 5'UTR act 138, NF-kB expr up 4.9 | STAT1 activ conf 200 | NFkB act STAT1ct 141 | STAT3 act 2 inactive
COCCn1c(C)cc(C(=O)CSc2cc(C)c3ccccc3n2)c1C	none
CCc1ccc(NC(=O)c2cc(-c3ccc(F)cc3)on2)cc1	none
CC(C)(C)C(=O)COC(=O)c1ccccc1O	none
O=C(O)CC/C(=N/Nc1ncc(C(F)(F)F)cc1Cl)C(=O)O	none
Cc1ccnc(NC(=O)c2sc3ccccc3c2Cl)c1	STAT1 act 165, APP 5'UTR act 148, NF-kB expr up 3.6 | STAT1 activ conf 130 | NFkB act STAT1ct inactive | STAT3 act 2 inactive

High-throughput results as filed in PubChem.
